# Reference: ChEMBL document CHEMBL4229503, “Discovery of novel Syk/PDGFR-α/c-Kit inhibitors as multi-targeting drugs to treat rheumatoid arthritis” (Bioorg Med Chem, 2018)
# pIC50: −log10 of the molar value.
# What was measured:
# [1] = Antiproliferative activity against rheumatoid arthritis patient-derived HFLS after 72 hrs by MTT assay; type: functional, Homo sapiens
# Summary of the method: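 RA synovial fibroblasts (DMEM, 10% FBS, passage 3) were seeded at 2 × 10^4 cells/well. Compound was given at graded concentrations against an untreated control for 72 h at 37 °C, 5% CO2. MTT was then added for 4 h and absorbance read at 450 nm. IC50 came from non-linear regression of 6-point dose-response curves.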
# [2] = tested on: BMMC; assay: Antiproliferative activity against BALB/c mouse BMMC after 48 hrs by MTT assay
# [3] = tested on: BMMC; assay: Antiinflammatory activity against BALB/c mouse BMMC assessed as reduction in TNFalpha levels incubated for 30 mins measured after 48 hrs by ELISA; type: functional, cell-based
# Summary of the method: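 BALB/c mouse bone-marrow mast cells were grown in RPMI 1640 with 1% non-essential amino acids and 10% FBS at 37 °C under 5% CO2. Cells were seeded at 2 × 10^4 cells/well in 6-well plates and given compound or vehicle for 30 min. Supernatant TNF-α was read by ELISA after 48 h.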
# [4] = target: Mast/stem cell growth factor receptor Kit (Homo sapiens, UniProt P10721); assay: Inhibition of c-kit (unknown origin) using FAM-labeled peptide as substrate preincubated for 10 mins followed by substrate addition measured after 25 mins
# Sequence of Mast/stem cell growth factor receptor Kit (P10721 whole entry): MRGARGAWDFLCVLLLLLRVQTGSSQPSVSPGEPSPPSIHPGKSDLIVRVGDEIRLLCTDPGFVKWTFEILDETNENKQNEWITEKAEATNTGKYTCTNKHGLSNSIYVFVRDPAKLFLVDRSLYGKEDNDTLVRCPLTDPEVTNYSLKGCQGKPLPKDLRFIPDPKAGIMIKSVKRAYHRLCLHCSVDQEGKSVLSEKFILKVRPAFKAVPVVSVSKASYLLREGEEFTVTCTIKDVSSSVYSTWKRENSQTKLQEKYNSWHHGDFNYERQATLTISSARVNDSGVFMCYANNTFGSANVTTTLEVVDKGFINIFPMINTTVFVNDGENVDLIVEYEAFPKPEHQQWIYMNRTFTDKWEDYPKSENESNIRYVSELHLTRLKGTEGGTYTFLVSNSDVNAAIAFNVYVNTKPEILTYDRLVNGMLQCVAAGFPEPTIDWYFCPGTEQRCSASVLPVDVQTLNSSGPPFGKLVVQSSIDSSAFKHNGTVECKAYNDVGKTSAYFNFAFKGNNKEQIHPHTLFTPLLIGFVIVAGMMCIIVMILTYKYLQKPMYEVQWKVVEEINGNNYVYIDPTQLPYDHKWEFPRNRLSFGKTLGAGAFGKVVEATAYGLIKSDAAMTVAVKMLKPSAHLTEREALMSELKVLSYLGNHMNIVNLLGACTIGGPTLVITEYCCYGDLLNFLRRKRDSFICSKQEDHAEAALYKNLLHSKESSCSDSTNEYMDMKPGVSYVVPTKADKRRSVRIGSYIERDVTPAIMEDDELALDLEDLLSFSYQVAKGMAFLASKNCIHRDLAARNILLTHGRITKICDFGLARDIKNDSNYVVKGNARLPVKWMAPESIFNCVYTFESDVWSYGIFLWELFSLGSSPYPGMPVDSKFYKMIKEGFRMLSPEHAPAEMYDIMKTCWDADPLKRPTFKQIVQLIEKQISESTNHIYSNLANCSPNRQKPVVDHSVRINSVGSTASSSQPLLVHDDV
# Summary of the method: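 Enzyme was preincubated with compound for 10 min at room temperature, then FAM-labeled peptide with ATP was added for 25 min at 28 °C. After an EDTA stop, the plate was read on a Caliper. IC50 came from non-linear curve fit.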
# [5] = target: Platelet-derived growth factor receptor alpha (Homo sapiens, UniProt P16234); assay: Inhibition of PDGFRalpha (unknown origin) using FAM-labeled peptide as substrate preincubated for 10 mins followed by substrate addition measured after 25 mins
# Sequence of Platelet-derived growth factor receptor alpha (P16234 whole entry): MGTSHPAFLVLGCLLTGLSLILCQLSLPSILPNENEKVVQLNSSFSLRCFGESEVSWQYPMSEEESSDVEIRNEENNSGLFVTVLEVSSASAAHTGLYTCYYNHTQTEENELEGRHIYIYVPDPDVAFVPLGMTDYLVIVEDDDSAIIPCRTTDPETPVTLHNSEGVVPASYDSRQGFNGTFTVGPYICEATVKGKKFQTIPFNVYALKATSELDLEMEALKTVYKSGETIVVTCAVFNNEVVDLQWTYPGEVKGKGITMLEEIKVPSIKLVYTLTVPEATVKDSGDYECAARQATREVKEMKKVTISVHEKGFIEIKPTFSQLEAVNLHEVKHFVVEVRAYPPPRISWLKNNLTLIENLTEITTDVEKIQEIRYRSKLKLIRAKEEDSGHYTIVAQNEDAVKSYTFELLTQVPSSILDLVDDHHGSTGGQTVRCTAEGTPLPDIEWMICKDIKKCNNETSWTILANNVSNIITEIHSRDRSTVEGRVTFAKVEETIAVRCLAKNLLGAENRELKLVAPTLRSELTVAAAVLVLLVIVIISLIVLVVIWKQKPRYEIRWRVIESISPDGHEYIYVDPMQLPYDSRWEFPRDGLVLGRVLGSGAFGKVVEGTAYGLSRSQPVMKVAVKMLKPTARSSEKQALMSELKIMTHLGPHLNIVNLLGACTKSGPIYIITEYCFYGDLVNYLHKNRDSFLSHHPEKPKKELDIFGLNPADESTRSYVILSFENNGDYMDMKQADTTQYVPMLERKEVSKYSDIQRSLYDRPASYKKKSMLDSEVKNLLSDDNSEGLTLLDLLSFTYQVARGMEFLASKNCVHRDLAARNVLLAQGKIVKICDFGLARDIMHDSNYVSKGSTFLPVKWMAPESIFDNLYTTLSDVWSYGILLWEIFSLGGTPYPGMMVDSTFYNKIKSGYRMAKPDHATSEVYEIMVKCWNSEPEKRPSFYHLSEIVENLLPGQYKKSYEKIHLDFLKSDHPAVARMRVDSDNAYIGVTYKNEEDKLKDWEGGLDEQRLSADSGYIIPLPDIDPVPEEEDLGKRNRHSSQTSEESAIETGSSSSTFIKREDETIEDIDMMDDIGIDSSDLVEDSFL
# [6] = species: Homo sapiens; assay: Antiinflammatory activity against rheumatoid arthritis patient-derived HFLS assessed as reduction in IL-6 levels incubated for 30 mins measured after 72 hrs by ELISA; type: functional
# Summary of the method: (§1)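 RA patient synovial fibroblasts were kept in high-glucose DMEM with 10% FBS at 37 °C under 5% CO2 and used after 3 passages. Cells were seeded at 2 × 10^4 cells/well in 6-well plates and given compound or vehicle for 30 min. IL-6 and MMP-3 in the supernatant were read by ELISA after 72 h.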
# [7] = species: Homo sapiens; assay: Antiinflammatory activity against rheumatoid arthritis patient-derived HFLS assessed as reduction in MMP-3 levels incubated for 30 mins measured after 72 hrs by ELISA; type: functional; summary of the method: as §1
# [8] = Solubility of the compound in water after 24 hrs by HPLC method; type: physicochemical
pIC50 [4],pIC50 [5],SMILES,pIC50 [1],also measured
4.59,< 4.30,CCCCCCCNc1nc(N2CCC(NC(=O)c3ccc(C(=O)O)cn3)C2)nc2c1COC2 (centres undefined),5.09,pIC50 [2]: 4.89; Activity [3]: Dose-dependent effect
4.73,,COc1cc(Nc2nc(N3CCC(NC(=O)c4ccc(C(=O)O)cn4)C3)nc3c2COC3)cc(OC)c1 (centres undefined),5.49,pIC50 [2]: 5.70; Activity [6]: Dose-dependent effect; Activity [3]: Dose-dependent effect; Activity [7]: Dose-dependent effect; solubility at 24 h [8]: 167 µg/mL
< 4.30,< 4.30,CCOCCCNc1nc(N2CCC(NC(=O)c3ccc(C(=O)O)cn3)C2)nc2c1COC2 (centres undefined),,
< 4.30,,COc1ccc(Nc2nc(N3CCC(NC(=O)c4ccc(C(=O)O)cn4)C3)nc3c2COC3)cc1OC (centres undefined),,
< 4.30,< 4.30,COc1ccc(Nc2nc(N3CCC(NC(=O)c4ccc(C(=O)O)cn4)C3)nc3c2COC3)cc1 (centres undefined),,
< 4.30,< 4.30,O=C(O)c1ccc(C(=O)NC2CCN(c3nc4c(c(NC5CCCCC5)n3)COC4)C2)nc1 (centres undefined),5.27,
< 4.30,< 4.30,CCCCCNc1nc(N2CCC(NC(=O)c3ccc(C(=O)O)cn3)C2)nc2c1COC2 (centres undefined),,
< 4.30,< 4.30,CCc1ccc(Nc2nc(N3CCC(NC(=O)c4ccc(C(=O)O)cn4)C3)nc3c2COC3)cc1 (centres undefined),5.03,
< 4.30,< 4.30,Cc1ccc(Nc2nc(N3CCC(NC(=O)c4ccc(C(=O)O)cn4)C3)nc3c2COC3)cc1 (centres undefined),,
4.50,,COc1cc(Nc2nc(N3CCC(NC(=O)c4ccc(C(=O)O)cn4)C3)nc3c2COC3)cc(OC)c1OC (centres undefined),4.51,pIC50 [2]: 4.68
,,COc1ccc(Nc2nc(N3CCC(NC(=O)c4ccc(C(=O)O)cc4)C3)nc3c2CCC3)cc1OC (centres undefined),,solubility at 24 h [8]: 86 µg/mL
< 4.30,< 4.30,COCCCNc1nc(N2CCC(NC(=O)c3ccc(C(=O)O)cn3)C2)nc2c1COC2 (centres undefined),,
< 4.30,< 4.30,Cc1ccc(Nc2nc(N3CCC(NC(=O)c4ccc(C(=O)O)cn4)C3)nc3c2COC3)cc1C (centres undefined),4.95,
4.31,< 4.30,O=C(O)c1ccc(C(=O)NC2CCN(c3nc4c(c(Nc5ccc6c(c5)OCCO6)n3)COC4)C2)nc1 (centres undefined),,
< 4.30,< 4.30,CCCCCCNc1nc(N2CCC(NC(=O)c3ccc(C(=O)O)cn3)C2)nc2c1COC2 (centres undefined),5.40,Activity [6]: Dose-dependent effect; Activity [7]: Dose-dependent effect
,,Cc1ccc(NC(=O)c2ccc(CN3CCN(C)CC3)cc2)cc1Nc1nc(-c2cccnc2)cs1 [MASITINIB],,pIC50 [2]: 7.00
